In ChEMBL document CHEMBL5104168, “Design, synthesis, and antitumor study of a series of novel 1-Oxa-4-azaspironenone derivatives” (Bioorg Med Chem Lett, 2022):

Tests used:
MDA-MB-231 [1] = assay: Anticancer activity against human MDA-MB-231 cells assessed as inhibition of cell proliferation; type: functional, cell-based
A549 = assay: Anticancer activity against human A549 cells assessed as inhibition of cell proliferation; type: functional, cell-based
HeLa = assay: Anticancer activity against human HeLa cells assessed as inhibition of cell proliferation; type: functional, cell-based
[2] = Cytotoxicity against HUVEC cells assessed as inhibition of cell growth; details: human
MDA-MB-231 [3] = assay: Induction of cell cycle arrest in human MDA-MB-231 cells assessed as accumulation of cells at G2 phase at 10 uM (reference value: 16.5 %); type: functional
MDA-MB-231 [4] = assay: Induction of apoptosis in human MDA-MB-231 cells assessed as viable cells at 10 uM by Annexin V-FITC/propidium iodide staining based flow cytometric analysis (reference value: 93.6 %); type: functional; details: read-out: Activity
MDA-MB-231 [5] = assay: Induction of cell cycle arrest in human MDA-MB-231 cells assessed as accumulation of cells at S phase at 10 uM (reference value: 21.17 %); type: functional
MDA-MB-231 [6] = assay: Induction of apoptosis in human MDA-MB-231 cells assessed as dead cells at 10 uM by Annexin V-FITC/propidium iodide staining based flow cytometric analysis (reference value: 0.68 %); type: functional
Method in brief: (§1)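 MDA-MB-231 cells were cultured with compound at 10 μM. DMSO-treated cells served as the vehicle control and combretastatin A4 (10 μM) as the positive control. Cells were double-labelled with Annexin V-FITC and propidium iodide and analysed by flow cytometry. Population percentages were read from the quadrants: early-apoptotic, late-apoptotic and dead cells. Incubation time was not given.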

MDA-MB-231 [7] = assay: Induction of apoptosis in human MDA-MB-231 cells assessed as early apoptotic cells at 10 uM by Annexin V-FITC/propidium iodide staining based flow cytometric analysis (reference value: 4.66 %); type: functional; method in brief: as §1
MDA-MB-231 [8] = assay: Induction of cell cycle arrest in human MDA-MB-231 cells assessed as accumulation of cells at G1 phase at 10 uM (reference value: 61.33 %); type: functional
MDA-MB-231 [9] = assay: Induction of apoptosis in human MDA-MB-231 cells assessed as late apoptotic cells at 10 uM by Annexin V-FITC/propidium iodide staining based flow cytometric analysis (reference value: 1.02 %); type: functional; method in brief: as §1

Row | Compound | IC50 (MDA-MB-231 [1]) [nM] | IC50 (A549) [nM] | IC50 (HeLa) [nM] | further results
1 | Cc1ccc(CN2C(=O)COC23C=CC(=O)C=C3)cc1 | 100 | 260 | 200 | 
2 | O=C1C=CC2(OCC(=O)N2Cc2ccc(Cl)cc2)C2CC12 (configuration not stated) | 100 | 6060 | > 10000 | Activity (MDA-MB-231 [3]): 27.16%; viability at 10 µM (MDA-MB-231 [4]): 85.4%; IC50 [2]: 83600 nM; Activity (MDA-MB-231 [5]): 19.28%; Activity (MDA-MB-231 [6]): 0.72%; Activity (MDA-MB-231 [7]): 10.9%; Activity (MDA-MB-231 [8]): 53.57%; Activity (MDA-MB-231 [9]): 3%
3 | O=C1C=CC2(OCC(=O)N2Cc2cccc(Cl)c2)C2CC12 (configuration not stated) | 460 | > 10000 | 1730 | 
4 | O=C1C=CC2(C=C1)OCC(=O)N2Cc1c(Cl)cccc1Cl | 120 | 4950 | 290 | 
5 | O=C1C=CC2(C=C1)OCC(=O)N2Cc1ccccc1Cl | 70 | 1050 | 360 | 
6 | O=C1C=CC2(OCC(=O)N2Cc2ccc(Br)cc2)C2CC12 (configuration not stated) | 1120 | 6090 | > 10000 | 
7 | O=C1C=CC2(OCC(=O)N2Cc2ccccc2Cl)C2CC12 (configuration not stated) | 420 | 660 | > 10000 | 
8 | COC(=O)C(C(=O)OC)C1CC(=O)C=CC12OCC(=O)N2Cc1ccc(Cl)cc1 (configuration not stated) | 380 | 9980 | 180 | 
9 | Cn1c(CCCC(=O)O)nc2cc(N(CCCl)CCCl)ccc21 [BENDAMUSTINE] |  |  | > 20000 | 
10 | COc1ccc(/C=C\c2cc(OC)c(OC)c(OC)c2)cc1O [COMBRETASTATIN A4] |  |  |  | Activity (MDA-MB-231 [3]): 57.38%; viability at 10 µM (MDA-MB-231 [4]): 77.7%; Activity (MDA-MB-231 [5]): 32.46%; Activity (MDA-MB-231 [6]): 0.35%; Activity (MDA-MB-231 [7]): 17.2%; Activity (MDA-MB-231 [8]): 10.16%; Activity (MDA-MB-231 [9]): 4.81%

The remaining molecules from weak to strong by IC50 (MDA-MB-231 [1]), led by results:

Row | IC50 (MDA-MB-231 [1]) [nM] | IC50 (A549) [nM] | IC50 (HeLa) [nM] | Compound | further results
11 | 5520 | 8830 | 1760 | O=C1C=CC2(OCC(=O)N2Cc2c(Cl)cccc2Cl)C2CC12 (configuration not stated) | 
12 | 1360 | 2300 | 2410 | CCSC1CC(=O)CC(SCC)C12OCC(=O)N2Cc1ccc(C)cc1 (configuration not stated) | 
13 | 1230 | 2550 | 1060 | COC(=O)C(C(=O)OC)C1CC(=O)C=CC12OCC(=O)N2Cc1ccc(Br)cc1 (configuration not stated) | 
14 | 1200 | > 10000 | 3860 | O=C1C=CC2(OCC(=O)N2Cc2ccc([N+](=O)[O-])cc2)C2CC12 (configuration not stated) | 
15 | 340 | 9250 | 410 | COC(=O)C(C(=O)OC)C1CC(=O)C=CC12OCC(=O)N2Cc1ccc(C)cc1 (configuration not stated) | 
16 | 260 | > 10000 | 3920 | CCSC1CC(=O)CC(SCC)C12OCC(=O)N2Cc1ccc(Cl)cc1 (configuration not stated) | 
17 | 250 | 260 | 340 | COC(=O)C(C(=O)OC)C1CC(=O)C=CC12OCC(=O)N2Cc1cccc(Cl)c1 (configuration not stated) | 
18 | 210 | 810 | 270 | O=C1C=CC2(C=C1)OCC(=O)N2Cc1ccc([N+](=O)[O-])cc1 | 
19 | 120 | 9270 | 210 | CCSC1=CC(=O)CC(SCC)C12OCC(=O)N2Cc1c(Cl)cccc1Cl (configuration not stated) | 
20 | 110 | 1290 | 410 | O=C1C=CC2(C=C1)OCC(=O)N2Cc1ccc(Cl)cc1 | IC50 [2]: 44600 nM
21 | 110 | 3010 | 370 | O=C1C=CC2(C=C1)OCC(=O)N2Cc1cccc(Cl)c1 | 
22 | 80 | 190 | 150 | O=C1C=CC2(C=C1)OCC(=O)N2Cc1ccc(Br)cc1 | 
